From ChEMBL document CHEMBL1154201, “2-Aminobenzimidazoles as potent Aurora kinase inhibitors” (Bioorg Med Chem Lett, 2009)
In brackets after ≈: the same amount, converted by molar mass. Activity calls are given as the source filed them. The rule behind the calls is not given here.

What was measured:
[1] = Half life in mouse at 5 mg/kg, iv; format: ADME, organism-based; set-up: dose 5 mg/kg, route intravenous; details: in vivo
HCT-116 [2] = experiment: Cell cycle arrest in human HCT116 cells assessed as accumulation of cells at G2 phase; format: functional, cell-based
Aurora kinase A = target: T1, Aurora kinase A (Homo sapiens, UniProt O14965); experiment: Inhibition of Aurora A after 60 mins
T1 sequence (O14965 whole entry): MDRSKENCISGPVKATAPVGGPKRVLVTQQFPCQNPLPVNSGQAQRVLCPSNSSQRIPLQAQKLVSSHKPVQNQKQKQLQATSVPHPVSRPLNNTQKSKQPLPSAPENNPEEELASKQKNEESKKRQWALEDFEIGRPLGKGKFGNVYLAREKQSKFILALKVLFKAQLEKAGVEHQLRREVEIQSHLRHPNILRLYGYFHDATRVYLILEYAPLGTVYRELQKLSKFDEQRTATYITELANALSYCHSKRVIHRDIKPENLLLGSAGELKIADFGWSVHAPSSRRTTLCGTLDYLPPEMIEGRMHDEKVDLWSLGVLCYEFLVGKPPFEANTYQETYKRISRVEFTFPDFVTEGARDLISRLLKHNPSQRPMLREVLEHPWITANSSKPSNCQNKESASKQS

HCT-116 [3] = experiment: Cell cycle arrest in human HCT116 cells assessed as accumulation of 4N DNA by FACS analysis; format: functional, cell-based
Procedure, shortened: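 HCT116 cells exposed to 16, 63, 250 and 1000 nM of compound, then cell-cycle profile read by FACS. EC50 is reported as the concentration range at which ≥50% of cells have 4 N or higher DNA content.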

Aurora kinase B = Aurora kinase B (Homo sapiens, UniProt Q96GD4); experiment: Inhibition of Aurora B after 60 mins
HCT-116 [4] = experiment: Antiproliferative activity against human HCT116 cells by BrdU incorporation assay; format: functional, cell-based
Procedure, shortened: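 HCT116 proliferation measured as BrdU incorporation; EC50 reported.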

[5] = Clearance in mouse at 5 mg/kg, iv; format: ADME, organism-based; set-up: dose 5 mg/kg, route intravenous; details: in vivo
[6] = Aqueous solubility at pH 4; format: physicochemical
Procedure, shortened: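 Kinetic solubility at pH 4.0, reported as a range from low to high solubility; values of 1000 µM or higher are reported as >1000 µM.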

Chain of Aurora kinase B (Q96GD4 whole entry): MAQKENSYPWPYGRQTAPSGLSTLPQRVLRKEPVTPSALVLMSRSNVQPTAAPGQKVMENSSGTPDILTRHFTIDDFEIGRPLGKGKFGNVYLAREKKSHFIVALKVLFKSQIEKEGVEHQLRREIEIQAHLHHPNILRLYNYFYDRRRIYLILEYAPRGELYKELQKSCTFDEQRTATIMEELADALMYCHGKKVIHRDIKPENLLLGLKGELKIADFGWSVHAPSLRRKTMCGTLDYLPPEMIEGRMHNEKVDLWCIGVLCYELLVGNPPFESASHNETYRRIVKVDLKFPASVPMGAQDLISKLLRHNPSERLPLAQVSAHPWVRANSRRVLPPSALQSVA

Structure (SMILES) | half-life [1] [h] | IC50 (Aurora kinase A) [nM] | EC50 (HCT-116 [3]) [nM] | IC50 (Aurora kinase B) [nM] | EC50 (HCT-116 [4]) [nM] | clearance [5] [mL/min/kg] | solubility [6] [µM] | Activity (HCT-116 [2])
Fc1cc(CCNc2ncnc3ccsc23)ccc1Nc1nc2cc(C(F)(F)F)ccc2[nH]1 |  | 64 | 63 | 21 | 80 |  | 750 (≈ 354 µg/mL) | 
FC(F)(F)c1ccc2[nH]c(Nc3ccc(CCNc4ncnc5ccsc45)cc3)nc2c1 | 0.61 | 40 | 16 | 6 | 5 | 85 | 750 (≈ 341 µg/mL) | Active
c1ccc2[nH]c(Nc3ccc(CNc4ncnc5ccsc45)cc3)nc2c1 |  |  |  | > 10000 |  |  |  | 
c1ccc2[nH]c(Nc3ncc(CCNc4ncnc5ccsc45)s3)nc2c1 |  | 1400 |  | 420 |  |  | 400 (≈ 157 µg/mL) | 
FC(F)(F)c1cccc(Nc2nc3ccc(CCNc4ncnc5ccsc45)cc3[nH]2)c1 |  |  |  | 1400 |  |  |  | 
c1ccc2[nH]c(Nc3ccc(CCNc4ncnc5ccsc45)cc3)nc2c1 |  | 28 |  | 10 | 41 |  | > 1000 | 
c1cc2nc(Nc3ccc(CCNc4ncnc5ccsc45)cc3)[nH]c2cn1 |  |  |  | 140 |  |  | > 1000 | 
O=C(Nc1cccc(C(F)(F)F)c1)Nc1ncc(CCNc2ncnc3ccsc23)s1 |  |  | < 16 |  |  |  | 50 (≈ 23.2 µg/mL) | 
O=C(Nc1ccccc1)Nc1ncc(CCNc2ncnc3ccsc23)s1 |  |  | 16 |  |  |  | 100 (≈ 39.7 µg/mL) | 
c1cnc2nc(Nc3ccc(CCNc4ncnc5ccsc45)cc3)[nH]c2c1 |  |  |  | 83 | 270 |  | > 1000 | 
FC(F)(F)c1ccc2nc(Nc3ncc(CCNc4ncnc5ccsc45)s3)[nH]c2c1 |  | 490 |  | 620 | 1900 |  | 100 (≈ 46.1 µg/mL) | 
c1ccc2sc(Nc3ccc(CCNc4ncnc5ccsc45)cc3)nc2c1 |  |  |  | 2500 |  |  | 100 (≈ 40.4 µg/mL) | 

Further lines, with some results ahead:

half-life [1] [h] | IC50 (Aurora kinase A) [nM] | EC50 (HCT-116 [3]) [nM] | IC50 (Aurora kinase B) [nM] | EC50 (HCT-116 [4]) [nM] | clearance [5] [mL/min/kg] | solubility [6] [µM] | Structure (SMILES) | Activity (HCT-116 [2])
0.45 | 28 | 16 | 8 | 9 | 39 | > 1000 | Clc1ccc2[nH]c(Nc3ccc(CCNc4ncnc5ccsc45)cc3)nc2c1 | Active
 |  |  | 5600 |  |  | > 1000 | Cc1nc(Nc2ccc(CCNc3ncnc4ccsc34)cc2)[nH]c1C | 
 |  |  | 280 |  |  | > 1000 | Cn1c(Nc2ccc(CCNc3ncnc4ccsc34)cc2)nc2ccccc21 | 
 |  |  | 120 | 400 |  | 200 (≈ 77.5 µg/mL) | c1ccc2oc(Nc3ccc(CCNc4ncnc5ccsc45)cc3)nc2c1 | 
 |  |  | 600 |  |  | > 1000 | FC(F)(F)c1ccc2[nH]c(Nc3ccc(CCNc4ncnc5ccsc45)cn3)nc2c1 | 
 | 20 | 16 | 10 | 17 |  | 100 (≈ 42.2 µg/mL) | Clc1cnc2nc(Nc3ccc(CCNc4ncnc5ccsc45)cc3)[nH]c2c1 | 
 |  | 63 | 63 | 161 |  | 400 (≈ 182 µg/mL) | FC(F)(F)c1ccc2nc(Nc3ccc(CCNc4ncnc5ccsc45)nc3)[nH]c2c1 | 
 |  |  | 580 | 8500 |  |  | c1cc(CNc2ncnc3ccsc23)cc(Nc2nc3ccccc3[nH]2)c1 | 
1.5 | 17 | < 16 | 5 | < 1 |  | 100 (≈ 45.5 µg/mL) | FC(F)(F)c1cnc2nc(Nc3ccc(CCNc4ncnc5ccsc45)cc3)[nH]c2c1 | 
1.4 |  | < 16 |  |  | 48 | 50 | CS(=O)(=O)O.O=C(Nc1cccc(Cl)c1)Nc1ncc(CCNc2ncnc3ccsc23)s1 [SNS-314 MESYLATE] | 
 |  |  | 1400 |  |  |  | c1cc(CCNc2ncnc3ccsc23)cc(Nc2nc3ccccc3[nH]2)c1 | 
 |  |  | > 10000 |  |  | > 1000 | c1ccc(-c2c[nH]c(Nc3ccc(CCNc4ncnc5ccsc45)cc3)n2)cc1 | 
